# Most compounds without a hit are left out; they make up all but 3% or so of the library.
# C2C12 statin – suppressors of simvastatin-induced myotoxicity in C2C12 myotubes | hit rate 0.78% among 330,000 | rescue of ATP level, % at 7.49 µM | ATP luminescence, 48 h; scaled: DMSO 0, geranylgeraniol control 100;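 active means mean ATP rescue above about 67%, or every replicate alone reaching that limit, limit read from the data, passing the limit was not always enough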;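 further: myotubes were challenged with 10 µM simvastatin during compound exposure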
# S100A4 inh HTS – inhibitors of human S100A4 binding to myosin IIA peptide; inhibition, % at 10.7 µM; S100A4/TAMRA-MyoIIA peptide fluorescence polarization; hit rate 0.14% among 360,000; P26447; AID 652163;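 active means mean inhibition of at least 70% across replicates, with every replicate also reaching that level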
# Target sequence (P26447 whole entry, looked up): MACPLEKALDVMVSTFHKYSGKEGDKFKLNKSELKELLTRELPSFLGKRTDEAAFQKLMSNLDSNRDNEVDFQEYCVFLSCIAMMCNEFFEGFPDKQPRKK
#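 Test system: S100A4 monomer protein. Medium: HEPES buffer with Ca2+, pH 7.2. Reagent: fluorescent myosin IIA peptide, 5 nM. Compound dosing: single-point compound testing. Timing: 5 min between mix addition and reading. Benchmarks: DMSO neutral and TFP positive wells.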
# PGC1a acetyl inh – PGC1a acetylation modulation, inhibitor mode; U2OS PGC1a acetylation, AlphaScreen anti-acetyl-lysine; with virally co-expressed GCN5 acetyltransferase; inhibition, % at 15.6 µM; hit rate 0.17% among 350,000;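 active means every replicate shows inhibition of at least 40%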;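 further: 0% = neutral control wells and 100% = positive control wells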
# rRNA inh HTS – inhibits bacterial ribosomal RNA function over humanized ribosomes. E. coli WT GFP vs humanized-ribosome RFP mutants, fluorescence, 24 h; hits give low values; DMSO median 0, no signal -100. GFP signal change (wild-type ribosome), % (no concentration beside the values). hit rate 1.6% among 350,000. AID 720706;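 active means significant combined selectivity score with lowered wild-type GFP, culture density cut under 30%, mutant RFP and density less affected; inactive means any of these conditions unmet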
# SIRT5 inh – inhibitors of human sirtuin-5 desuccinylase; AID 652115; Purified SirT5, succinyl-peptide AMC, trypsin-coupled fluorescence; Q9NXA8; hit rate 1.1% among 330,000; inhibition, % at 15 µM; in the data active means inhibition above about 15%
# Target sequence (Q9NXA8 whole entry, looked up): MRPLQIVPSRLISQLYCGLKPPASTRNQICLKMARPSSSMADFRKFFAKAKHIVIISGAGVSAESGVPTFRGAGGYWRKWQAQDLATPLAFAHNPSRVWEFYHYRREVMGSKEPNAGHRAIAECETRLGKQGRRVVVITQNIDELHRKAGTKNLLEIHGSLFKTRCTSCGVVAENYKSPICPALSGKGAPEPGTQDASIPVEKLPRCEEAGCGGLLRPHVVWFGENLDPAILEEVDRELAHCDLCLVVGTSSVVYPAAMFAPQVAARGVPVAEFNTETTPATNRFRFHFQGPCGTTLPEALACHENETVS
# Cneo AK release – causes C. neoformans cell lysis; lysis activity, % at 15 µM; AID 651654; hit rate 0.2% among 360,000; adenylate kinase release luminescence, 4 h; normalised: neutral wells 0, clomiphene wells 100;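 active means mean lysis activity across replicates of at least 80%, whatever share of replicates individually reach that level; inactive means mean lysis activity below 80%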
#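 Material: C. neoformans cells; Schedule: 4 h static compound exposure, 37 °C, read 1 h post-reagent; Measured by: adenylate kinase release luminescence; Read-out: signal increase indicating cell lysis; Controls: Clomiphene as positive lysis control.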
# Starred values were filed as active, the others as inactive; · = not tested or not shown; + = active, no number.
SMILES,C2C12 statin,S100A4 inh HTS,PGC1a acetyl inh,rRNA inh HTS,SIRT5 inh,Cneo AK release
COc1ccc2c3c(n(C)c2c1)[C@H](CO)N(C(=O)Cc1ccccc1)CC31CN(C(C)=O)C1,·,1,1,-3,·,·
CCOC(=O)C(C)n1nc(/C=C/c2ccc(OC)cc2)ccc1=O (centres undefined),·,-8,-19,-16,0,·
CO[C@@H]1CN(C)C(=O)c2cc(NC(=O)NC(C)C)ccc2OC[C@H](C)N(C(=O)CC2CC2)C[C@H]1C,2,-11,-7,-2,2,1
CCC(=O)Nc1ccc2c(c1)OC[C@H](C)N(CCC(F)(F)F)C[C@H](C)[C@@H](OC)CN(C)C2=O,·,8,3,-2,1,·
COc1ccc(CNc2cc(C)ccc2C)c(OC)c1OC,37,·,·,·,·,-2
CCOc1[nH]n(-c2ccccc2)c(=O)c1C=Nc1ccc(Cl)cc1,120*,·,3,·,·,5
Cc1ccc(CN2CCC(C(=O)NCCC(C)C)CC2)o1,109*,·,-8,·,·,-1
C[C@@H]1CCCCO[C@H](CN(C)S(=O)(=O)c2cccs2)[C@@H](C)CN([C@@H](C)CO)C(=O)c2cc(NC(=O)CCC(F)(F)F)ccc2O1,·,-5,2,-3,6,94*
CO[C@H]1CN(C)C(=O)c2ccc(NC(=O)C3CC3)cc2OC[C@H](C)N(C(=O)c2ccccc2F)C[C@H]1C,-2,·,-3,0,-6,-2
C=CCn1ncc(OC)c(Cl)c1=O,·,-6,8,-17,24*,·
O=[N+]([O-])c1ccc(CC(Cl)c2ccccn2)cc1 (centres undefined),1,-4,6,-24*,-3,2
C[C@H]1CCCCO[C@@H](CN(C)Cc2ccc(C(F)(F)F)cc2)[C@@H](C)CN([C@@H](C)CO)C(=O)c2cc(NS(=O)(=O)c3ccccc3)ccc2O1,·,-7,1,-2,12,-4
C[C@H]1CN([C@@H](C)CO)C(=O)c2cc(C3=CCCC3)cnc2O[C@H]1CN(C)C(=O)c1ccccc1,0,-2,5,5,0,0
CCCc1cc(NCCCn2ccnc2)n2nc(C)c(-c3ccccc3)c2n1,·,5,·,-36,18*,·
Cc1ccc(S(=O)(=O)Nc2cccnc2)c(C)c1C,-2,4,-1,13,15*,2
O=c1cc(-c2ccncc2)oc2c1ccc1ccccc12,8,3,-8,-6,-6,-1
CCCC#Cc1ccc2c(c1)O[C@@H](CN(C)C(=O)c1ccccc1F)[C@H](C)CN([C@@H](C)CO)S2(=O)=O,-38,1,-4,-16,14,51
CCCN1C[C@@H](C)[C@H](OC)CN(C)C(=O)c2ccc(NC(=O)Nc3cccc(F)c3)cc2OC[C@@H]1C,-10,-1,·,-6,18*,-4
COc1ccc(S(=O)(=O)N(C)C[C@H]2OCCCC[C@@H](C)Oc3ccc(NS(=O)(=O)c4ccc(F)cc4)cc3C(=O)N([C@H](C)CO)C[C@H]2C)cc1,-17,-67,-2,2,20*,-2
O=C(CSCc1ccc(Cl)cc1)N/N=C/c1ccccc1,114*,·,-10,·,·,10
CO[C@H]1CN(C)C(=O)c2ccc(NC(=O)c3ccccc3F)cc2OC[C@H](C)NC[C@@H]1C,·,126*,11,0,2,·
COc1ccccc1C(CC(=O)c1ccccc1)C(=O)c1ccccc1 (centres undefined),·,0,·,7,17*,·
C[C@H](CO)N1C[C@H](C)[C@@H](CN(C)Cc2ccc(Cl)c(Cl)c2)Oc2ccc(NC(=O)CCCCCC(=O)Nc3ccccc3N)cc2CC1=O,·,1,-4,-3,26*,·
CO[C@H]1CN(C)C(=O)c2cc(NC(=O)c3ccc4c(c3)OCO4)ccc2OC[C@@H](C)N(CC2CC2)C[C@H]1C,-2,-7,5,1,-1,90*
O=C(Nc1ccc2c(c1)OCO2)N[C@H]1C=C[C@@H](CC(=O)N2CCN(c3ccccc3)CC2)O[C@H]1CO,30,-25,2,-2,-1,2
SMILES,C2C12 statin,S100A4 inh HTS,PGC1a acetyl inh,rRNA inh HTS,SIRT5 inh,Cneo AK release
CCOC(=O)Cc1csc(NC(=O)Cn2cnc3c2c(=O)n(C)c(=O)n3C)n1,1,3,4,15,25*,·
Cc1cc(C)cc(Oc2coc3c(CN(C)C)c(O)ccc3c2=O)c1,0,-2,·,9,-19,-1
C[C@@H]1CN([C@H](C)CO)C(=O)c2cc(-c3ccncc3)cnc2O[C@H]1CN(C)Cc1cccnc1,-4,-3,1,12,0,2
Cc1ccccc1CNS(=O)(=O)c1ccccc1[N+](=O)[O-],·,3,8,-28*,14,4
CCCNC(=O)N1CC[C@@H]2[C@H]1c1cc(-c3ccccc3)ccc1N(C)[C@H]2CO,28,-22,-5,-8,-13,5
CC(=O)C1=C(O)C(=O)N(CO)C1c1ccccc1F (centres undefined),·,3,·,16,0,·
C[C@@H](O)C#Cc1ccc([C@@H]2[C@H]3CN(C(=O)c4cccc(F)c4)CCCCN3[C@H]2CO)cc1,-4,·,1,3,23*,-1
O=C(NNC(=O)c1cc(-c2ccc(Br)cc2)nc2ccccc12)c1csc(N2CCOCC2)n1,-13,6,-2,·,0,0
C=CCOc1ccc2c(OC)c3ccoc3nc2c1OC,92*,·,-2,·,·,-3
C[C@H]1CN([C@@H](C)CO)S(=O)(=O)c2ccc(-c3ccccc3)cc2O[C@@H]1CN(C)Cc1ccncc1,3,7,-7,-52,8,-6
COc1ccc2c3c([nH]c2c1)[C@@H](CO)N(C(=O)c1ccncc1)CC31CN(C(=O)C2CCC2)C1,·,10,-3,2,1,·
C=CCOC(=O)c1ccc(-n2cncn2)nc1,134*,·,-4,·,·,0
COc1cccc(-c2ccc3c(c2)O[C@@H](CN(C)C(=O)c2ccccc2F)[C@H](C)CN([C@@H](C)CO)S3(=O)=O)c1,-66,10,-37,-7,20*,0
c1ccc(-n2cnnc2SCc2cn3cccnc3n2)cc1,86*,·,4,·,·,8
CCOC(=O)C1=C(C)NC(=O)NC1c1ccc(OC)c(CN2CCOCC2)c1 (centres undefined),79*,·,2,·,·,7
Cc1nc(-c2ccccn2)sc1C(=O)Nc1ccc(F)cc1,-17,·,-47,·,·,-1
CN(C)c1ccc(/C=C/c2ccc3c4ccccc4ccc3[n+]2-c2ccccc2)cc1,-171,156*,44*,-69,1,-10

# High-throughput results (PubChem BioAssay)
